In ChEMBL document CHEMBL2346664, “Synthesis, characterization and in vitro anticancer evaluation of novel 1,2,4-triazolin-3-one derivatives” (2013):
The source made the active and inactive calls. The calls are words filed in the database; no cut-off is given here.

Tests used:
MCF7 = assay: Growth inhibition of human MCF7 cells after 48 hrs by sulforhodamine B assay; format: functional; conditions: MCF7, 48 h
How it was run: (§1)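 NCI 60-cell-line five-dose screen. Cells were plated at 5,000–40,000/well by doubling time and grown 24 h at 37 °C, 5% CO2. Time-zero plates were TCA-fixed. Drug from DMSO stock was tested at 0.01, 0.1, 1, 10 and 100 µM final for 48 h continuous exposure. Read-out was SRB at 515 nm. GI50 is the concentration giving 50% reduction in net protein increase versus untreated control.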

OVCAR-8 [1] = assay: Growth inhibition of human OVCAR8 cells assessed as cell growth at 10 '-4 M after 48 hrs by sulforhodamine B assay; format: functional; conditions: OVCAR-8, 48 h, read-out: Activity
K562 = assay: Growth inhibition of human K562 cells assessed as growth inhibition at 10 uM after 48 hrs by sulforhodamine B assay; format: functional; conditions: K562, 48 h, read-out: GI
OVCAR-8 [2] = assay: Growth inhibition of human OVCAR8 cells assessed as cell growth at 10 '-7 M after 48 hrs by sulforhodamine B assay; format: functional; conditions: OVCAR-8, 48 h, read-out: Activity
HCT-15 = assay: Growth inhibition of human HCT15 cells assessed as cell growth at 10 '-4 M after 48 hrs by sulforhodamine B assay; format: functional; conditions: HCT-15, 48 h, read-out: Activity
HCT-116 = assay: Growth inhibition of human HCT116 cells assessed as cell growth at 10 '-4 M after 48 hrs by sulforhodamine B assay; format: functional; conditions: HCT-116, 48 h, read-out: Activity
HL-60(TB) [3] = assay: Growth inhibition of human HL-60(TB) cells after 48 hrs by sulforhodamine B assay; format: functional; conditions: HL-60, 48 h
How it was run: (§2)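 NCI 60-cell-line five-dose screen over 0.01, 0.1, 1, 10 and 100 µM, with 48 h continuous exposure at 37 °C and 5% CO2 after 24 h pre-incubation (5,000–40,000 cells/well). Cells were TCA-fixed (10% final for adherent, 16% for suspension), stained with SRB and read at 515 nm. GI50 was solved from [(Ti−Tz)/(C−Tz)]×100 = 50 against time-zero plates.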

HOP-92 = assay: Growth inhibition of human HOP92 cells assessed as cell growth at 10 '-6 M after 48 hrs by sulforhodamine B assay; format: functional; conditions: HOP-92, 48 h, read-out: Activity
786-0 [4] = assay: Growth inhibition of human 786-0 cells assessed as cell growth at 10 '-5 M after 48 hrs by sulforhodamine B assay; format: functional; conditions: 786-0, 48 h, read-out: Activity
How it was run: (§3)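 Percent growth at each of the five concentrations of the 48 h continuous-exposure NCI SRB screen. Drug stocks were in DMSO at 400× the top final concentration and diluted in medium with gentamicin. Growth was calculated as [(Ti-Tz)/(C-Tz)]×100 when Ti ≥ Tz, or [(Ti-Tz)/Tz]×100 when Ti < Tz. Tz plates were fixed at drug addition; untreated wells served as control. Absorbance was read at 515 nm.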

COLO 205 = assay: Growth inhibition of human COLO205 cells assessed as cell growth at 10 '-6 M after 48 hrs by sulforhodamine B assay; format: functional; conditions: COLO 205, 48 h, read-out: Activity
How it was run: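 In the same five-dose SRB screen (48 h, 37 °C, 5% CO2), percentage growth was computed at each concentration from time-zero (Tz), control (C) and treated (Ti) absorbances. The formula was [(Ti−Tz)/(C−Tz)]×100 when Ti ≥ Tz, or [(Ti−Tz)/Tz]×100 when Ti < Tz.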

KM12 [5] = assay: Growth inhibition of human KM12 cells after 48 hrs by sulforhodamine B assay; format: functional; conditions: KM12, 48 h; how it was run: as §1
DU-145 = assay: Growth inhibition of human DU145 cells assessed as cell growth at 10 '-8 M after 48 hrs by sulforhodamine B assay; format: functional; conditions: DU-145, 48 h, read-out: Activity
BT-549 = assay: Growth inhibition of human BT549 cells assessed as cell growth at 10 '-5 M after 48 hrs by sulforhodamine B assay; format: functional; conditions: BT-549, 48 h, read-out: Activity; how it was run: as §3
A549 = assay: Growth inhibition of human A549 cells assessed as cell growth at 10 '-4 M after 48 hrs by sulforhodamine B assay; format: functional; conditions: A549, 48 h, read-out: Activity; how it was run: as §3
[6] = Growth inhibition of human NCI-ADR-RES cells assessed as cell growth at 10 '-4 M after 48 hrs by sulforhodamine B assay; format: functional; conditions: read-out: Activity
MDA-MB-435 = assay: Growth inhibition of human MDA-MB-435 cells assessed as cell growth at 10 '-6 M after 48 hrs by sulforhodamine B assay; format: functional; conditions: MDA-MB-435, 48 h, read-out: Activity
[7] = Growth inhibition of human […] cells assessed as cell growth at 10 uM after 48 hrs by sulforhodamine B assay; format: functional; conditions: read-out: Activity
How it was run: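 NCI-60 primary screen at a single dose of 10^-5 M. Output is mean growth percent of treated cells relative to untreated controls, where values between 0 and 100 indicate growth inhibition and values below 0 indicate cytotoxicity. Cells were plated 24 h before drug, incubated 48 h at 37 °C, 5% CO2, and stained with SRB after TCA fixation. Suspension cells were fixed with 80% TCA (16% final).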

HL-60(TB) [8] = assay: Growth inhibition of human HL-60(TB) cells assessed as growth inhibition at 10 uM after 48 hrs by sulforhodamine B assay; format: functional, cell-based
How it was run: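 NCI DTP single high-dose primary screen at 10^-5 M across 60 human tumour lines. Growth percent of treated cells is taken relative to untreated controls: values of 0–100 indicate growth inhibition and values below 0 indicate cytotoxicity. Both growth percent and percentage growth inhibition are reported.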

SK-OV-3 = assay: Growth inhibition of human SKOV3 cells assessed as cell growth at 10 '-7 M after 48 hrs by sulforhodamine B assay; format: functional; conditions: SK-OV-3, 48 h, read-out: Activity
SNB-75 = assay: Growth inhibition of human SNB75 cells after 48 hrs by sulforhodamine B assay; format: functional; conditions: SNB-75, 48 h, read-out: LD50 (the source's name)
SF-539 = assay: Growth inhibition of human SF539 cells assessed as cell growth at 10 '-5 M after 48 hrs by sulforhodamine B assay; format: functional; conditions: SF-539, 48 h, read-out: Activity
UACC-257 = assay: Growth inhibition of human UACC257 cells after 48 hrs by sulforhodamine B assay; format: functional; conditions: UACC-257, 48 h; how it was run: as §2
CAKI-1 = assay: Growth inhibition of human CAKI-1 cells assessed as cell growth at 10 '-7 M after 48 hrs by sulforhodamine B assay; format: functional; conditions: CAKI-1, 48 h, read-out: Activity; how it was run: as §3
KM12 [9] = assay: Growth inhibition of human KM12 cells assessed as cell growth at 10 '-5 M after 48 hrs by sulforhodamine B assay; format: functional; conditions: KM12, 48 h, read-out: Activity
SF-268 = assay: Growth inhibition of human SF268 cells assessed as cell growth at 10 '-6 M after 48 hrs by sulforhodamine B assay; format: functional; conditions: SF-268, 48 h, read-out: Activity
786-0 [10] = assay: Growth inhibition of human 786-0 cells assessed as cell growth at 10 '-6 M after 48 hrs by sulforhodamine B assay; format: functional; conditions: 786-0, 48 h, read-out: Activity; how it was run: as §3
[11] = read-out: LD50 (the source's name)

Cc1cc(=O)oc2cc(OCCn3c(C)nn(-c4ccc(Cl)cc4)c3=O)ccc12
GI50 (MCF7): 2700 nM
TGI (MCF7): > 1000 nM
CC50 (MCF7; [11]): > 1000 nM
growth at 100 µM (OVCAR-8 [1]): 24%
inhibition of growth at 10 µM (K562): 83.7%
growth at 0.1 µM (OVCAR-8 [2]): 98%
growth at 100 µM (HCT-15): 25%
growth at 100 µM (HCT-116): 23%
GI50 (HL-60(TB) [3]): 2800 nM
growth at 1 µM (HOP-92): 83%
growth at 10 µM (786-0 [4]): 35%
growth at 1 µM (COLO 205): 89%
GI50 (KM12 [5]): 1660 nM
TGI (KM12 [5]): > 1000 nM
CC50 (KM12 [5]; [11]): > 1000 nM
growth at 0.01 µM (DU-145): 111%
growth at 10 µM (BT-549): 64%
growth at 100 µM (A549): 27%
growth at 100 µM [6]: 2%
growth at 1 µM (MDA-MB-435): -8%
growth at 10 µM [7]: 32.9%
growth inhibition (GI) (HL-60(TB) [8]): Active
growth at 0.1 µM (SK-OV-3): 103%
CC50 (SNB-75): > 1000 nM
growth at 10 µM (SF-539): 25%
TGI (UACC-257): > 1000 nM
CC50 (UACC-257; [11]): > 1000 nM
growth at 0.1 µM (CAKI-1): 92%
growth at 10 µM (KM12 [9]): 21%
growth at 1 µM (SF-268): 87%
growth at 1 µM (786-0 [10]): 97%
